hERG rescue: compounds protecting human hERG from proarrhythmic drug block; Q12809; CHO-hERG, FluxOR thallium flux, dofetilide IC70 present; activation (rescue from dofetilide block), less the hit threshold, % at 10 µM; hit rate 0.51% among 310,000; AID 1511;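 active = activation above the mean of controls blocked by dofetilide plus 5 SD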;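 also: thallium influx through hERG after potassium depolarization seen as dye fluorescence rise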
Kir21 block: Kir2.1 (mouse) channel inhibition. P35561. hit rate 0.85% among 310,000. AID 1672. HEK293-Kir2.1, FluxOR thallium flux fluorescence; hits give low values. B-score at 10 µM;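 active = fluorescence ratio B-score at or below minus 3 SD of library scores, with starting-brightness B-score within 2 SD, cut at about -4.2 in these data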;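 also: channel flux triggered by added potassium and thallium sulfate stimulus; B-score of peak minus minimum fluorescence over baseline after thallium stimulus; more negative B-score means stronger Kir2.1 block with less thallium influx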
KCNQ1 block: human KCNQ1 channel inhibition; CHO-K1 KCNQ1, FluxOR thallium flux fluorescence; hits give high values; B-score at 10 µM; hit rate 1.3% among 310,000;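 active = compounds whose thallium flux B-score, printed positive for inhibition, exceeds three library SD while starting fluorescence stays within three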;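 also: channel opened by potassium depolarization with thallium stimulus after 20 min compound exposure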
Target sequence (P51787 whole entry, looked up): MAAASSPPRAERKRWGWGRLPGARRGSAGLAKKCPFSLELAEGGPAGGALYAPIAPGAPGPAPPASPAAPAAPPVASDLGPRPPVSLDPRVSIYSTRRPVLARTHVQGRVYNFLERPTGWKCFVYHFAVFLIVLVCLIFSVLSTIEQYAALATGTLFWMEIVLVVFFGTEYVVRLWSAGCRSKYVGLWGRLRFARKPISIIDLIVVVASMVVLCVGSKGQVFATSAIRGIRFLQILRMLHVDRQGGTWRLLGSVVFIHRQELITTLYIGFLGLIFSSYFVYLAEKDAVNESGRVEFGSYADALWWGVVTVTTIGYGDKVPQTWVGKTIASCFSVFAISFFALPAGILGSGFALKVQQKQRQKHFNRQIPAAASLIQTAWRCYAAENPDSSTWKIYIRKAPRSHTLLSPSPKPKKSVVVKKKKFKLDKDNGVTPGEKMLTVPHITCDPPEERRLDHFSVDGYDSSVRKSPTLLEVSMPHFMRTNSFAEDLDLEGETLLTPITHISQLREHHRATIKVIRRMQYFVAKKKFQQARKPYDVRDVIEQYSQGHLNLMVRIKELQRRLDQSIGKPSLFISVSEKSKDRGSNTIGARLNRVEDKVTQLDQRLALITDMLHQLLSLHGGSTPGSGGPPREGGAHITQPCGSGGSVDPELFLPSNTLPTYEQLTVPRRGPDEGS
KCNK3 inh: human KCNK3 channel inhibition, primary screen; B-score at 10 µM; CHO-KCNK3 thallium flux, FluxOR fluorescence; hits give low values; hit rate 0.84% among 340,000; AID 602410; O14649;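 active = B-score under library mean minus 4 SD, starting fluorescence ratio at most library mean plus 5 SD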;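 also: more negative B-score means stronger inhibition of thallium flux through KCNK3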
KCNQ1 pot: human KCNQ1 channel potentiation or activation; P51787; CHO-K1 KCNQ1, thallium flux FluxOR fluorescence; hits give high values; B-score at 10 µM; hit rate 0.35% among 310,000; AID 2648;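 active = fluorescence ratio B-score, a plate-corrected score, at least three library SD, with initial intensity B-score within 5 SD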
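Test system: CHO-K1 cells stably expressing KCNQ1 / Medium: assay buffer / Also added: depolarizing K+/Tl+ stimulus, K2SO4 and Tl2SO4 each 12.5 mM in 5x stock / Incubation: 90 min dye loading and 20 min compound exposure, both at room temperature / Signal: thallium influx via FluxOR fluorescence, kinetic imaging / Evaluation: B score of baseline-normalized fluorescence ratio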
KCNK9 inh: inhibitors of human KCNK9 two-pore domain potassium channel; HEK293 KCNK9, FluxOR thallium flux fluorescence; hits give low values; B-score at 10 µM; hit rate 1.2% among 310,000; Q9NPC2; AID 488922;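 active = ratio B-score over 3 SD below the library mean, with starting fluorescence within 5 SD of its mean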;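 also: negative B-score means less thallium flux so channel inhibition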
KCNK9 block conf: human KCNK9 inhibitor confirmation; shares compounds with KCNK9 inh; HEK293 KCNK9 cells, FluxOR thallium flux fluorescence; inhibition, % at 10 µM; hit rate 43% among 4,900;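 active = thallium signal inhibited by more than 5 SD of the compound-free buffer control wells, on both duplicate plates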;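 also: 0% = assay buffer control wells without compound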
Kir21 sel: mouse Kir2.1 off-target activity of KCNK9 modulators. shares compounds with KCNK9 inh. Kir2.1 cells, FluxOR thallium flux fluorescence. inhibition, % at 10 µM. hit rate 4% among 4,900. AID 492993;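 active = thallium signal drop more than 5 SD beyond the mean of the no-compound control wells, seen in both duplicate plates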;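 also: signal is fluorescence rise after thallium addition divided by baseline fluorescence; plate controls were assay buffer only for no effect and full block by chlorpromazine control for full effect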
KCNK9 uninduced: non-induced cell nonspecific activity of KCNK9 modulators. shares compounds with KCNK9 inh. non-induced KCNK9-HEK293, FluxOR thallium flux. inhibition, % at 10 µM. hit rate 40% among 4,900. AID 492997;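 active = thallium signal drop beyond 5 SD of the untreated control mean, on both duplicate plates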;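 also: plate controls were buffer only IC0 wells for no effect and SID17386958 at its maximal inhibitory level for full effect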
Active calls of the source: *; i = inactive; / = no result shown. Hits are enriched below; roughly 3.8% of the tested compounds scored in any of these assays.

SMILES | hERG rescue | Kir21 block | KCNQ1 block | KCNK3 inh | KCNQ1 pot | KCNK9 inh | KCNK9 block conf | Kir21 sel | KCNK9 uninduced
COc1ccc(-c2[nH]ncc2[C@@H]2C[C@H]3CN(Cc4ccccc4C)C(=O)[C@]34CCCN24)cc1 | -9 | 0.2 | i | i | i | i | i | i | i
Cc1ccc(-c2csc(=Nc3cccnc3)n2CCCN2CCCC2=O)cc1C | -9 | -1.7 | i | i | i | i | / | / | /
COc1cc(OC)c(C(=O)OCC(=O)N2CCOCC2)cc1OC | 0 | -0.45 | i | i | i | i | / | / | /
CC(C)c1ccc(NC2CCCN(C(=O)c3cccs3)C2)cc1 (centres undefined) | -8 | 0.11 | i | i | i | i | i | i | i
CCOc1ccccc1CNC(=O)CCc1cn(CC)c2ccccc12 | -6 | -5.9* | i | i | i | i | i | i | i
Cc1ccc(C(=O)CN(CCC(=O)O)C(=O)c2ccncc2)cc1 | / | / | / | i | / | / | / | / | /
COc1cc(NCc2ccccc2O)c2ncccc2c1 | -2 | -0.61 | i | i | i | i | / | / | /
O=C(O)/C=C\C(=O)Nc1ccc(N2CCN(c3ccc(Cl)c(Cl)c3)CC2)cc1 | -9 | 2.1 | i | i | i | i | i | i | i
COc1ccc(NC(=O)COc2cccc3c2OC(C)(C)C3)cc1OC | / | / | / | i | / | / | / | / | /
C(=N\N(Cc1ccccc1)c1ccccc1)/c1cccnc1 | -11 | -1.2 | i | i | i | -12* | 54%* | i | 26%*
COc1ccc2nc(SCC(=O)Nc3ccc4c(c3)CCC4)[nH]c2c1 | -12 | -1.1 | i | i | i | i | i | i | i
CCCN(CCC)C(=O)CSc1nc2ccccc2c(=O)n1CC1COc2ccccc2O1 (centres undefined) | -8 | -2.6 | i | i | i | i | i | i | i
Cc1ccc(-c2csc(NC(=O)CSC3=NCCS3)n2)cc1 | -17 | -0.74 | i | i | i | i | i | i | i
Cc1nc2c(-c3ccccc3)c(C)nn2c(C)c1CCC(=O)O | -6 | -0.25 | i | i | i | i | / | / | /
Cc1ccc(S(=O)(=O)N/N=C/c2ccc(OS(=O)(=O)c3ccc(C)c([N+](=O)[O-])c3)cc2)cc1 | -10 | -2.7 | i | i | i | i | i | i | i
COc1ccccc1C(c1nnnn1C(C)(C)C)N1CCCCCC1 (centres undefined) | -3 | -2.4 | i | i | i | -8.9* | 30%* | i | 28%*
COc1ccccc1C(=O)COC(=O)C1(C)CC1(Cl)Cl (centres undefined) | / | / | / | i | / | / | / | / | /
COc1cc(OC)cc(OC(=O)C2CCN(C(=O)c3ccc(Cl)cc3)CC2)c1 | / | / | / | i | / | / | / | / | /
CCOC(=O)c1ccc([N+](=O)[O-])c(CS(=O)(=O)c2ccc(Cl)cc2)c1 | -11 | 0.05 | i | i | i | i | / | / | /
O=C(NC(=S)NCCC1=CCCCC1)c1ccccc1Br | 1 | -2.4 | i | i | i | i | i | i | i
CC1(C)CC(NS(=O)(=O)c2ccc(S(N)(=O)=O)cc2)CC(C)(C)N1 | -6 | -1.2 | i | i | i | i | / | / | /
COc1ccc(NC(=O)c2cc(-c3cccnc3)nc3c(C)c(C)ccc23)c(OC)c1 | -18 | 0.18 | i | i | i | i | i | i | i
Cc1ccc(C2(c3noc(CN4CCC(c5ccncc5)CC4)n3)CCCC2)cc1 | -22 | 0 | i | i | i | i | i | i | i
CCOC(=O)Nc1cc2c(cc1[N+](=O)[O-])-c1ccccc1C2=O | / | / | / | i | / | / | / | / | /
Cc1cccc(NC(=O)C(c2ccccc2Cl)N2CCOCC2)c1 (centres undefined) | -12 | -0.11 | i | i | i | i | / | / | /
SMILES | hERG rescue | Kir21 block | KCNQ1 block | KCNK3 inh | KCNQ1 pot | KCNK9 inh | KCNK9 block conf | Kir21 sel | KCNK9 uninduced
O=C1c2ccccc2C(=O)N1CCCCSc1nc2ccccc2o1 | -6 | 1.1 | i | i | i | i | i | i | i
CCC(=O)N(CCc1ccccc1)Cc1cc2cc3c(cc2[nH]c1=O)OCO3 | -11 | 0.01 | i | i | i | i | / | / | /
COC(=O)c1cc(NC(=O)C(C)c2ccc(CC(C)C)cc2)ccc1O (centres undefined) | -5 | -0.62 | i | i | i | i | i | i | i
CC(NC(=O)C1CCC(C(C)(C)C)CC1)C(c1ccccc1)N1CCOCC1 (centres undefined) | -10 | -1.8 | i | i | i | i | i | i | i
CCN(C[C@H]1N[C@@](Cc2ccccc2)(C(=O)OC)[C@H]2C(=O)N(C)C(=O)[C@@H]12)C(=O)C1CCCCC1 | / | / | / | i | / | / | / | / | /
Cc1cccc(OCCC(=O)Nc2ccc(C)c(S(=O)(=O)N3CCCCC3)c2)c1 | -1 | 0 | i | i | i | i | i | i | i
CCCc1cc(=O)[nH]c(SC(C)C(=O)N2c3ccccc3CC2C)n1 (centres undefined) | / | / | / | i | / | / | / | / | /
Cc1nn(Cc2ccc(Cl)cc2)c(=O)n1N(C)c1ncc(C(F)(F)F)cc1Cl | -6 | -1.1 | i | i | i | i | i | i | i
CCCc1nc(N2CCOCC2)c(C#N)c2c1CCCC2 | -9 | -1.9 | i | i | i | i | / | / | /
O=C(NCCCc1ccccc1)c1cccc(NC(=O)C2CCCCC2)c1 | / | / | / | i | / | / | / | / | /
CC1(C)CC(=O)C(N=Nc2ccc(S(=O)(=O)N3CCOCC3)cc2)=C(O)C1 | -14 | 0.66 | i | i | i | i | / | / | /
O=C(NCCc1c[nH]c2ccccc12)c1ccc(Br)o1 | / | / | / | i | / | / | / | / | /
CC1=C([N+](=O)[O-])C(c2cccc(Br)c2)C2=C(N1)c1ccccc1C2=O (centres undefined) | -11 | 0.48 | 10* | i | i | -8.4* | 54%* | i | 38%*
O=C(COC(=O)c1ccc[nH]c1=O)NCC12CC3CC(CC(C3)C1)C2 | / | / | / | i | / | / | / | / | /
O=C1N/C(=N/S(=O)(=O)Cc2ccccc2)S/C1=C/c1ccc2c(c1)OCO2 | -21 | 0.45 | i | i | i | i | i | i | i
COc1ccc2nc(Nc3nc(CSc4ccc(C)cc4)cc(=O)[nH]3)nc(C)c2c1 | -6 | -1.3 | i | i | i | i | i | i | i

Screening data (PubChem)
